Assay [1] in a line: Antiproliferative activity against human HL60/MX2 cells after 48 hrs by MTT assay. The format is functional, cell-based. As to conditions: HL60/MX2, 48 h. Summed up: (§1)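 Cells seeded at 5000 per well and left overnight, then exposed to increasing concentrations (0-50 μM) for 48 h. […] HL-60/MX2 is a mitoxantrone-selected HL-60 derivative with reduced Topo IIα/β.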
For orientation: Tetrazolium assays rely on reduction of a dye to a coloured formazan, in cell work by metabolically active cells.

The test system of a further assay is K562. Briefly: Antiproliferative activity against human K562 cells after 48 hrs by MTT assay. It is filed as functional, cell-based. As to conditions: K562, 48 h. The gist of the method:
as §1

A further assay deals with HeLa. Briefly: Antiproliferative activity against human HeLa cells after 48 hrs by MTT assay. It is filed as functional, cell-based. The gist of the method: as §1
The next assay deals with Raji. Briefly: Antiproliferative activity against human Raji cells after 48 hrs by MTT assay. The format is functional, cell-based. The gist of the method: as §1
Assay [2] is described as follows: Antiproliferative activity against human MDA-MB-201 cells after 48 hrs by MTT assay. It is filed as functional, cell-based. Summed up:
as §1

The test system of the next assay is HEK293. Briefly: Cytotoxicity against HEK293 cells after 48 hrs by MTT assay. As to conditions: Homo sapiens, HEK293, 48 h. It is filed as cell-based.
The next assay relates to A549. The experiment in a line: Antiproliferative activity against human A549 cells after 48 hrs by MTT assay. As to conditions: A549, 48 h. It is filed as functional, cell-based. The gist of the method: as §1
The nature of assay [3]: Antiproliferative activity against human HL60 cells after 48 hrs by MTT assay. As to conditions: HL-60, 48 h. It is filed as functional, cell-based. Summed up: as §1
Assay [4] concerns the target T1, DNA topoisomerase 1 (Homo sapiens) (UniProt P11387).
T1 sequence (whole entry): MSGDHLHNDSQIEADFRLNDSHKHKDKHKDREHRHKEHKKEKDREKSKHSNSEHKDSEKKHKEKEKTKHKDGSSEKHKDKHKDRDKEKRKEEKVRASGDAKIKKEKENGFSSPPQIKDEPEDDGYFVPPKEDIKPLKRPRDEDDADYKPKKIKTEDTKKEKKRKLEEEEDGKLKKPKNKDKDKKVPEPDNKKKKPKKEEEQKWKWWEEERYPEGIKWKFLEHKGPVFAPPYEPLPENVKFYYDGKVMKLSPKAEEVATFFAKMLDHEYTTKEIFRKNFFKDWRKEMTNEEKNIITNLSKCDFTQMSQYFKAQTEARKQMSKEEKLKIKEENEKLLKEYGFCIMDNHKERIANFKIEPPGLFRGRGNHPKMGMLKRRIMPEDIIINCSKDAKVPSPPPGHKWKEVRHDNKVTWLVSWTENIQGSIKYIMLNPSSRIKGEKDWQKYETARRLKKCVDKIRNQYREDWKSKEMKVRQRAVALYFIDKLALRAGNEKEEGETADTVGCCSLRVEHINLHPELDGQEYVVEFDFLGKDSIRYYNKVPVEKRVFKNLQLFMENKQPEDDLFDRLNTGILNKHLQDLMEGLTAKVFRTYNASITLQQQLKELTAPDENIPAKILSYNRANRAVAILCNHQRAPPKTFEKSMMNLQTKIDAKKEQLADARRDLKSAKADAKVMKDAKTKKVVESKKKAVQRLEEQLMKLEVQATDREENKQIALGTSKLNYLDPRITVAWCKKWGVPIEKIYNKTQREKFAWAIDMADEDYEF
Briefly: Inhibition of recombinant human topoisomerase 1-mediated relaxation of supercoiled pBR322 DNA at 50 uM incubated for 30 mins by agarose gel electrophoresis. The gist of the method: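 Supercoiled pBR322 relaxed by Topo I with compound, incubated 30 min at 37 °C, stopped with 1% SDS dye, run on 1% agarose 1 h at 90 V in TAE, stained and imaged under UV; camptothecin as reference.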

Assay [5] deals with DNA topoisomerase 2-alpha (Homo sapiens, UniProt P11388). The experiment in a line: Inhibition of purified human topoisomerase 2-mediated relaxation of supercoiled pBR322 DNA at 50 uM incubated for 30 mins by agarose gel electrophoresis. The gist of the method: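 Reactions contained 0.2 μg supercoiled pBR322 in 50 mM Tris-HCl pH 8.0, 150 mM NaCl, 10 mM MgCl2, 0.5 mM DTT, 30 μg/ml BSA, normally 2 mM ATP (1, 2 or 4 mM in ATP-competition runs). Started with 1 U human Topo II, 30 min at 37 °C, stopped with sarcosyl buffer, run on 1% agarose 1.5 h at 75 V, gel-stained and imaged under UV.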

The subject of another assay is HL-60. Briefly: Resistance index, ratio of IC50 for human HL60/MX2 cells to IC50 for HL60 cells. It is filed as functional. Summed up:
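Resistance index calculated as MTT-derived IC50 (48 h exposure, 0-50 μM, A570 readout) in HL-60/MX2 divided by IC50 in parental HL-60.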

pIC50: −log10 of the molar value. Active and inactive are the calls of the source. The calls are words filed in the database; no cut-off is given here.

DNA topoisomerase 2-alpha, sequence (P11388 whole entry): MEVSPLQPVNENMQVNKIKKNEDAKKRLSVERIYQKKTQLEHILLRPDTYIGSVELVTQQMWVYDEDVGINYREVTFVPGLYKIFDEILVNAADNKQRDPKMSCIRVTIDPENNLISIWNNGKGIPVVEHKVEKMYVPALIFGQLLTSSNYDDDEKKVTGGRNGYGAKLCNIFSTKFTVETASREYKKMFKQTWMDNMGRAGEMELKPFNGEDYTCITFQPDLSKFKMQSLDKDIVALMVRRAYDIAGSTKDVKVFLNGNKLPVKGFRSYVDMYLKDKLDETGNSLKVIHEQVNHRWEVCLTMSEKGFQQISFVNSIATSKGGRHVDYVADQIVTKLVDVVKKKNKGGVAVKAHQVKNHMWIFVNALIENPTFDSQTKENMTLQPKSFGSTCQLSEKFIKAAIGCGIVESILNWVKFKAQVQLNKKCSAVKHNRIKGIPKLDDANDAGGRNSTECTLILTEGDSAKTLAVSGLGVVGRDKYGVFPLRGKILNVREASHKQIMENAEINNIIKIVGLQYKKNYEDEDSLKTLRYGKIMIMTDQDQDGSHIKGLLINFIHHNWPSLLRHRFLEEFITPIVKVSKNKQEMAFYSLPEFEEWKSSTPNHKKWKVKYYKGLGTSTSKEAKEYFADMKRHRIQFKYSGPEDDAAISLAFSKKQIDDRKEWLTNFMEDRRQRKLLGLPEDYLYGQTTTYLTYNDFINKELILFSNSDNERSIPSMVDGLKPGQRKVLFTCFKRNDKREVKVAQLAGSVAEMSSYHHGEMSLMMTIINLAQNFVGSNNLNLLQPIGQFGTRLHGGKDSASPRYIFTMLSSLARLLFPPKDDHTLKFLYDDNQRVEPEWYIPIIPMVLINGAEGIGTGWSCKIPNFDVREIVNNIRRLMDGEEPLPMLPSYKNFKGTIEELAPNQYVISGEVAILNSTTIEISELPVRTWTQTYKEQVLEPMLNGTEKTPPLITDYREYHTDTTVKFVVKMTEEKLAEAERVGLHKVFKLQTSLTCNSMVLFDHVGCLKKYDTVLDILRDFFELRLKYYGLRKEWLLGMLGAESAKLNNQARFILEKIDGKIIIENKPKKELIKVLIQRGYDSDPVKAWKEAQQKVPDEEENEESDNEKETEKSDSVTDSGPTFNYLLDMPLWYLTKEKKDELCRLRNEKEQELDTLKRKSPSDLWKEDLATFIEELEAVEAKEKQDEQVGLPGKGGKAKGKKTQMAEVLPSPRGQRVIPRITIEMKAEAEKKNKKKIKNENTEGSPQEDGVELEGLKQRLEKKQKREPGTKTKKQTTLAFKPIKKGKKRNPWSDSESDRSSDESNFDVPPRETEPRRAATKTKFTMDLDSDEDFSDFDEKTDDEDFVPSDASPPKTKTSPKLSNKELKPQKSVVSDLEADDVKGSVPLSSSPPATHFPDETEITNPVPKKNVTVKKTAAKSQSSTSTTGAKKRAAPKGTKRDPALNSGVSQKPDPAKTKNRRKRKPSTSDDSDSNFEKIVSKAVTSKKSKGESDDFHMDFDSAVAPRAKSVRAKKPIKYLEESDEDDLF

With `N#Cc1nc2c(-c3nc4ccccc4[nH]3)c(N)n(CCO)c2nc1C#N`, the pIC50 – broadly, the negative decadic logarithm of the IC50, by convention in mol/L – in assay [1] is below 4.30; in the assay with K562, below 4.30; with HeLa, below 4.30; in the assay on Raji, 5.26; in assay [2], below 4.30; in the assay on HEK293, below 4.30. The pIC50 (in the assay on A549; in assay [3]) was below 4.30 each time. Besides, the inhibition result in assay [4] and in assay [5] was “inactive” each time.
For `CN(C)CCn1c(N)c(-c2nc3ccccc3n2C)c2nc(C#N)c(C#N)nc21`, the pIC50 was 5.33 in assay [1]; below 4.30 in the assay with K562; below 4.30 in the assay with HeLa; 4.33 with Raji; below 4.30 in [2]; below 4.30 in the assay on HEK293. In addition, the pIC50 (with A549; in [3]) was below 4.30 in each case. The inhibition entry in assay [5] is “inactive”.
`CCN(CC)CCCn1c(N)c(-c2nc3cc(Cl)ccc3[nH]2)c2nc(C#N)c(C#N)nc21`: the “Ratio IC50” value in the assay with HL-60 was determined as 0.7. In addition, the pIC50 in assay [1] was 5.61; in the assay with K562, 5.32; with HeLa it was 4.61; in the assay with Raji, 5.79; in assay [2], 4.64; in the assay on HEK293, 5.07. Moreover, the figures for the pIC50 (with A549; in assay [3]) were below 4.30 and 5.46, respectively. In addition, in assay [5], the inhibition result is “Active”.
On to `CN(C)CCCCn1c(N)c(-c2nc3cc(Cl)ccc3[nH]2)c2nc(C#N)c(C#N)nc21`, for which the “Ratio IC50” value in the assay with HL-60 was 0.4. Also, the negative-log IC50 (pIC50) was 6.24 in assay [1]; 5.71 in the assay with K562; 5.51 with HeLa; 6.02 in the assay with Raji; 5.48 in assay [2]; 5.33 with HEK293. The negative logarithm of the IC50 (pIC50) was 4.92 with A549 and 5.83 in assay [3]. In [5], the inhibition entry is “Active”.
As to `N#Cc1nc2c(-c3nc4ccccc4[nH]3)c(N)n(CCCN3CCOCC3)c2nc1C#N`, the negative-log IC50 (pIC50) in assay [1] was 5.25; with K562, 5.11; in the assay on HeLa it was below 4.30; in the assay on Raji, 4.84; in [2] it was below 4.30; with HEK293 it was below 4.30. Moreover, the negative logarithm of the IC50 (pIC50) (in the assay on A549; in [3]) was below 4.30 throughout. For the same compound, the inhibition entry in [4] and in [5] was “inactive” in each case.
Take `N#Cc1nc2c(-c3nc4ccccc4[nH]3)c(N)n(CCN3CCOCC3)c2nc1C#N`: the negative logarithm of the IC50 (pIC50) in assay [1] was below 4.30; with K562, below 4.30; in the assay with HeLa it was below 4.30; in the assay on Raji, 5.54; in [2] it was below 4.30; with HEK293, 4.65. The pIC50 in the assay on A549 was below 4.30; in assay [3] it was 5.04. Moreover, the inhibition result in [4] and in [5] was “inactive” in each case.
Consider `CN(C)CCCn1c(N)c(-c2nc3cc(Cl)ccc3[nH]2)c2nc(C#N)c(C#N)nc21`, for which, in the assay on HL-60, the “Ratio IC50” value was found to be 1.8. Also, the pIC50 is 5.27 in [1]; 4.97 with K562; 4.78 with HeLa; 5.51 in the assay on Raji; 4.55 in assay [2]; 4.93 in the assay with HEK293. Besides, the pIC50 in the assay with A549 is below 4.30; in assay [3] it was 5.53. For the same compound, the inhibition entry in assay [5] is “Active”.
Take `CCn1c(N)c(-c2nc3ccccc3[nH]2)c2nc(C#N)c(C#N)nc21`: the negative logarithm of the IC50 (pIC50) (in assay [1]; with K562; with HeLa; in the assay with Raji; in [2]; in the assay on HEK293) was below 4.30 throughout. Also, the negative-log IC50 (pIC50) (in the assay on A549; in assay [3]) was below 4.30 in each case. Moreover, the inhibition result in [4] and in [5] was “inactive” throughout.
As for `N#Cc1nc2c(-c3nc4ccccc4[nH]3)c(N)n(CCc3ccccc3)c2nc1C#N`, the negative logarithm of the IC50 (pIC50) in assay [1] is below 4.30; in the assay with K562 it was below 4.30; in the assay with HeLa, below 4.30; in the assay with Raji, 4.81; in [2], below 4.30; with HEK293, below 4.30. Besides, the negative-log IC50 (pIC50) (in the assay on A549; in assay [3]) was below 4.30 each time. For the same compound, in [5], the inhibition result was “inactive”.
With `N#Cc1nc2c(-c3nc4ccccc4[nH]3)c(N)n(CCN3CCCC3)c2nc1C#N`, the negative-log IC50 (pIC50) is below 4.30 in [1]; 5.19 in the assay with K562; below 4.30 in the assay on HeLa; below 4.30 with Raji; below 4.30 in [2]; 4.74 in the assay with HEK293. Moreover, the negative logarithm of the IC50 (pIC50) was below 4.30 in the assay on A549 and 5.32 in [3]. The inhibition result in assay [4] and in assay [5] was “inactive” throughout.
As for `CCN(CC)CCCCn1c(N)c(-c2nc3cc(Cl)ccc3[nH]2)c2nc(C#N)c(C#N)nc21`, in the assay on HL-60, the “Ratio IC50” value is 2.2. The pIC50 in [1] was 5.75; with K562, 5.90; in the assay with HeLa, 5.44; in the assay with Raji, 6.14; in assay [2] it was 5.55; in the assay with HEK293 it was 5.41. Further, the pIC50 in the assay on A549 was 5.64; in [3] it was 6.09. Moreover, the inhibition result in [5] was “Active”.
On to `N#Cc1nc2c(-c3nc4ccccc4o3)c(N)n(CCCN3CCCCC3)c2nc1C#N`, for which the “Ratio IC50” value in the assay with HL-60 is recorded as 1.4. Moreover, the negative-log IC50 (pIC50) is 5.26 in assay [1]; below 4.30 with K562; 4.91 in the assay with HeLa; 5.50 in the assay on Raji; 4.49 in [2]; 4.72 in the assay with HEK293. In addition, the pIC50 with A549 is 5.06; in assay [3], 5.42. The inhibition entry in [5] is “inactive”.
`N#Cc1nc2c(-c3nc4ccccc4[nH]3)c(N)n(CCCNc3ccccc3)c2nc1C#N`: the pIC50 with HeLa was 4.58; in [3], 5.16.
`CN(C)CCCCCn1c(N)c(-c2nc3ccccc3[nH]2)c2nc(C#N)c(C#N)nc21`: the pIC50 with HeLa is 4.97; in [3], 5.47.
Regarding `CN(C)CCCCn1c(N)c(C#N)c2nc(C#N)c(C#N)nc21`, the negative-log IC50 (pIC50) was below 4.30 with HeLa and 4.89 in [3]. Also, in assay [5], the inhibition result is “inactive”.
As for `CCN(CC)CCn1c(N)c(-c2nc3ccccc3n2C)c2nc(C#N)c(C#N)nc21`, the “Ratio IC50” value in the assay on HL-60 is given as 0.4. In addition, the pIC50 was 5.49 in assay [1]; below 4.30 in the assay on K562; below 4.30 with HeLa; 5.68 in the assay on Raji; below 4.30 in [2]; 4.60 in the assay with HEK293. The negative logarithm of the IC50 (pIC50) in the assay with A549 was below 4.30; in [3] it was 5.06. In addition, the inhibition entry in [5] was “inactive”.
On to `CCN(CC)CCn1c(N)c(-c2nc3cc(Cl)ccc3[nH]2)c2nc(C#N)c(C#N)nc21`, for which the pIC50 was 5.03 in assay [1]; below 4.30 in the assay with K562; below 4.30 with HeLa; 4.50 in the assay with Raji; below 4.30 in assay [2]; below 4.30 with HEK293. For the same compound, the negative-log IC50 (pIC50) (in the assay on A549; in [3]) was below 4.30 throughout. In addition, the inhibition result in [5] was “inactive”.
With `CN(C)CCn1c(N)c(-c2nc3cc(Cl)ccc3[nH]2)c2nc(C#N)c(C#N)nc21`, the pIC50 was below 4.30 in assay [1]; 4.95 in the assay on K562; below 4.30 in the assay with HeLa; 4.93 in the assay with Raji; below 4.30 in [2]; below 4.30 with HEK293. Further, the pIC50 (with A549; in assay [3]) was below 4.30 throughout. In assay [5], the inhibition result was “inactive”.

These data come from ChEMBL document CHEMBL3758120, “Synthesis and Mechanism Studies of 1,3-Benzoazolyl Substituted Pyrrolo[2,3-b]pyrazine Derivatives as Nonintercalative Topoisomerase II Catalytic Inhibitors” (J Med Chem, 2016).
